Drawing on ChEMBL document CHEMBL3774382, “Design and synthesis of small molecule-sulfotyrosine mimetics that inhibit HIV-1 entry” (Bioorg Med Chem, 2016), this text covers IC50 for one compound.

pIC50: −log10 of the molar value.

Experiment [1] concerns Human immunodeficiency virus 1. In words: Antiviral activity against HIV1 CCR5-tropic strain YU2 infected in human 293T cells at 400 uM after 48 hrs by neutralization assay. The experiment is classed as functional, cell-based, isolate YU2. Summed up:
(§1)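 Env-pseudotyped virus made by transfecting 293T cells with SG3denv plus an HIV-1 env plasmid. Medium changed at 24 h, supernatant harvested at 48 h, 0.45 μm filtered, stored at −80 °C. Two-fold serial inhibitor dilutions mixed with virus, then TZM-bl cells added. Incubated at 37 °C, 5% CO₂, fresh medium at 24 h. Luciferase read after lysis at 48 h post-infection. Single round. Tested up to 400 μM.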

Experiment [2] deals with Human immunodeficiency virus 1. Put plainly: Antiviral activity against HIV1 CXCR4-tropic strain HxB2 infected in human 293T cells at 400 uM after 48 hrs by neutralization assay. The format is functional, organism-based. The procedure, abridged: as §1
For experiment [3], the system named is Human immunodeficiency virus 1. Put plainly: Antiviral activity against HIV1 dual CXCR4/CCR5-tropic strain 89.6 infected in human 293T cells after 48 hrs by neutralization assay. As to conditions: Human immunodeficiency virus 1, 89.6, HEK-293T; call rule not given here. The experiment is classed as functional, organism-based. The procedure, abridged: as §1
Experiment [4] concerns Human immunodeficiency virus 1. In words: Antiviral activity against HIV1 JRCSF infected in human 293T cells after 48 hrs by neutralization assay. The note with it: Human immunodeficiency virus 1, JRCSF ISOLATE, HEK-293T. The experiment is classed as functional, cell-based. Summed up: as §1
Experiment [5] deals with Human immunodeficiency virus 1. Put plainly: Antiviral activity against HIV1 NL4-3 infected in human 293T cells after 48 hrs by neutralization assay. The note with it: Human immunodeficiency virus 1, NL4-3, HEK-293T. The experiment is classed as functional, organism-based. Summed up:
as §1

Turning to `CC1=NN(c2nc(C(F)(F)F)cs2)C(=O)/C1=N\Nc1ccc2c(S(=O)(=O)O)cc(S(=O)(=O)O)cc2c1`, the IC50 result in experiment [1] and in experiment [2] was “Not Active” throughout. The results for the pIC50 in experiment [3], in experiment [4] and in experiment [5] were 4.10, 4.08 and 4.10, respectively.
